Results reported in ChEMBL document CHEMBL4196238, “Synthesis and Antiviral Evaluation of Carbocyclic Nucleoside Analogs of Nucleoside Reverse Transcriptase Translocation Inhibitor MK-8591 (4'-Ethynyl-2-fluoro-2'-deoxyadenosine)” (J Med Chem, 2018).

How the values were obtained:
[1] = target: Human immunodeficiency virus type 1 reverse transcriptase (Human immunodeficiency virus 1, UniProt Q72547); test: Inhibition of full-length wild-type HIV1 reverse transcriptase expressed in Escherichia coli BL21(DE3) pre-incubated for 30 mins before addition of template/primer substrate and measured after 90 mins
[2] = Cytotoxicity in human MT4 cells expressing GFP assessed as reduction in cell viability incubated for 48 hrs by cell-titer-Glo luminescent cell viability assay; type: cell-based
Summary of the method: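 CC50 values were determined in the MT4 cell line under 10% NHS conditions.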

[3] = test system: Human immunodeficiency virus 1; test: Antiviral activity against HIV1 infected in human PBMC incubated for 24 hrs in presence of 10% NHS by GFP based single cycle HIV replication assay; type: functional, organism-based; conditions: Human immunodeficiency virus 1, PBMC
Summary of the method: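 Human PBMCs infected with wild-type HIV-1 were tested in a single-cycle HIV replication assay containing 10% normal human serum (NHS), and IC50 values were determined.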

[4] = AUC (0 to infinity) in Sprague-Dawley rat at 1 mg/kg, iv; type: ADME, organism-based; set-up: dose 1 mg/kg, time infinity, route intravenous; conditions: in vivo
Summary of the method: (§1)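 Male Sprague–Dawley rats were dosed intravenously at 1 mg/kg or orally at 2 mg/kg, and pharmacokinetic parameters were derived from plasma data for each route.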

[5] = Oral bioavailability in Sprague-Dawley rat at 5 mg/kg; type: ADME, organism-based; conditions: in vivo
[6] = Half life in Sprague-Dawley rat at 1 mg/kg, iv; type: ADME, organism-based; conditions: in vivo; summary of the method: as §1
[7] = Clearance in Sprague-Dawley rat at 1 mg/kg, iv; type: ADME, organism-based; conditions: in vivo; summary of the method: as §1
[8] = AUC (0 to infinity) in Sprague-Dawley rat at 5 mg/kg, po; type: ADME, organism-based; set-up: dose 5 mg/kg, time infinity, route oral; conditions: in vivo
[9] = Half life in human CD4+ CEM cells at 0.1 to 10 uM by HPLC method; type: ADME, cell-based, CCRF-CEM
[10] = Oral bioavailability in Sprague-Dawley rat at 2 mg/kg; type: ADME, organism-based; conditions: in vivo; summary of the method: as §1
[11] = AUC (0 to infinity) in Sprague-Dawley rat at 2 mg/kg, po; type: ADME, organism-based; set-up: dose 2 mg/kg, time infinity, route oral; conditions: in vivo; summary of the method: as §1

SMILES	IC50 [1]	CC50 at 48 h [2]	IC50 [3]	also measured
C#CC1(COP(=O)(O)OP(=O)(O)OP(=O)(O)O)CC(n2cc(C)c(=O)[nH]c2=O)CC1O (racemic)	0.114 µM			
C#CC1(CO)CC(n2cnc3c(=O)[nH]c(N)nc32)CC1O (racemic)		> 42 µM	0.033 µM	
C#C[C@]1(CO)O[C@@H](n2cnc3c(N)nc(F)nc32)C[C@@H]1O [ISLATRAVIR]		> 4.2 µM	0.00021 µM	AUC(0-inf) [4]: 0.78 µM·h; bioavailability [5]: > 100%; half-life [6]: 0.7 h; clearance [7]: 72 mL/min/kg; AUC(0-inf) [8]: 5 µM·h
C#C[C@@]1(CO)C[C@H](n2cnc3c(=O)[nH]c(N)nc32)C[C@H]1O		> 42 µM	> 2.1 µM	
C#CC1(COP(=O)(O)OP(=O)(O)OP(=O)(O)O)CC(n2cnc3c(=O)[nH]c(N)nc32)CC1O (racemic)	0.324 µM			
Cc1cn(C2CC(O)C(C#N)(COP(=O)(O)OP(=O)(O)OP(=O)(O)O)C2)c(=O)[nH]c1=O (racemic)	0.523 µM			
C#CC1(CO)CC(n2cnc3c(N)nc(F)nc32)CC1O (racemic)		> 42 µM	0.201 µM	
Cc1cn(C2CC(O)C(C#N)(CO)C2)c(=O)[nH]c1=O (racemic)		> 42 µM	> 2.1 µM	
C#C[C@]1(COP(=O)(O)OP(=O)(O)OP(=O)(O)O)O[C@@H](n2cnc3c(N)nc(F)nc32)C[C@@H]1O				half-life at up to 10 µM [9]: > 120 h
C#CC1(COP(=O)(O)OP(=O)(O)OP(=O)(O)O)CC(n2cnc3c(N)nc(Cl)nc32)CC1O (racemic)	20.2 µM			
N#CC1(CO)CC(n2cnc3c(=O)[nH]c(N)nc32)CC1O (racemic)		> 42 µM	1.15 µM	
N#CC1(CO)CC(n2cnc3c(N)nc(F)nc32)CC1O (racemic)		> 42 µM	> 2.1 µM	
C#C[C@]1(CO[P@@](=O)(N[C@@H](C)C(=O)OC(C)C)Oc2ccccc2)C[C@@H](n2cnc3c(OCC)nc(N)nc32)C[C@@H]1O		> 42 µM	0.003 µM	
Nc1ccn([C@@H]2CS[C@H](CO)O2)c(=O)n1 [LAMIVUDINE]		> 42 µM	0.171 µM	
C#C[C@@]1(CO[P@@](=O)(N[C@@H](C)C(=O)OC(C)C)Oc2ccccc2)C[C@H](n2cnc3c(OCC)nc(N)nc32)C[C@H]1O		> 4.2 µM	0.382 µM	
N#CC1(COP(=O)(O)OP(=O)(O)OP(=O)(O)O)CC(n2cnc3c(=O)[nH]c(N)nc32)CC1O (racemic)	0.444 µM			
Nc1ccn([C@@H]2CS[C@H](COP(=O)(O)OP(=O)(O)OP(=O)(O)O)O2)c(=O)n1 [LAMIVUDINE TRIPHOSPHATE]	0.015 µM			
C#CC1(CO)CC(n2cnc3c(N)nc(Cl)nc32)CC1O (racemic)		> 42 µM	0.232 µM	
C#C[C@]1(CO)C[C@@H](n2cnc3c(=O)[nH]c(N)nc32)C[C@@H]1O		> 42 µM	0.024 µM	AUC(0-inf) [4]: 1.82 µM·h; bioavailability [10]: 91%; AUC(0-inf) [11]: 3.3 µM·h; half-life [6]: 9.8 h; clearance [7]: 32.4 mL/min/kg
C#CC1(COP(=O)(O)OP(=O)(O)OP(=O)(O)O)CC(n2cnc3c(N)nc(F)nc32)CC1O (racemic)	3.46 µM			
C#CC1(CO)CC(n2cc(C)c(=O)[nH]c2=O)CC1O (racemic)		> 42 µM	> 2.1 µM	
